According to ChEMBL document CHEMBL1828568, “Novel imaging agents for β-amyloid plaque based on the N-benzoylindole core” (Bioorg Med Chem Lett, 2011):
Blank lines part the entries; values can stand above or below the molecule they belong to.

Assays:
[1] = Binding affinity to amyloid beta fibrils
Outline: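 Competitive binding to Aβ1–40 aggregates, with [125I]TZDM as the radiolabeled reference ligand displaced by unlabeled test compound. Run in triplicate and reported as mean ± SD.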

Stomach [2] = assay: Biodistribution in Kunming mouse stomach assessed per organ at 1 uCi, iv after 30 mins by gamma counting; format: ADME, organism-based; settings: in vivo, 0.5 h
Outline: (§1)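 Radioiodinated tracers given intravenously to normal mice; organs taken at 2, 15, 30, 60, 120 and 240 min after injection. Uptake expressed as % ID/g, mean ± SD of 5 mice; stomach values carry a table footnote.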

Muscle tissue [3] = assay: Biodistribution in Kunming mouse muscle at 1 uCi, iv after 120 mins by gamma counting; format: ADME, organism-based; settings: in vivo, 2 h
Outline: (§2)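 125I-labeled tracer given intravenously to normal mice. Organs and blood were sampled at 2, 15, 30, 60, 120 and 240 min after injection. Uptake is expressed as % ID/g, averaged over 5 mice ± SD.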

Stomach [4] = assay: Biodistribution in Kunming mouse stomach assessed per organ at 1 uCi, iv after 120 mins by gamma counting; format: ADME, organism-based; settings: in vivo, 2 h; outline: as §1
Spleen [5] = assay: Biodistribution in Kunming mouse spleen at 1 uCi, iv after 120 mins by gamma counting; format: ADME, organism-based; settings: in vivo, 2 h; outline: as §2
Stomach [6] = assay: Biodistribution in Kunming mouse stomach assessed per organ at 1 uCi, iv after 240 mins by gamma counting; format: ADME, organism-based; settings: in vivo, 4 h; outline: as §1
Lung [7] = assay: Biodistribution in Kunming mouse lung at 1 uCi, iv after 2 mins by gamma counting; format: ADME, organism-based; settings: in vivo; outline: as §2
Muscle tissue [8] = assay: Biodistribution in Kunming mouse muscle at 1 uCi, iv after 60 mins by gamma counting; format: ADME, organism-based; settings: in vivo, 1 h; outline: as §2
Kidney [9] = assay: Biodistribution in Kunming mouse kidney at 1 uCi, iv after 120 mins by gamma counting; format: ADME, organism-based; settings: in vivo, 2 h; outline: as §2
Heart [10] = assay: Biodistribution in Kunming mouse heart at 1 uCi, iv after 60 mins by gamma counting; format: ADME, organism-based; settings: in vivo, 1 h; outline: as §2
[11] = Octanol-phosphate buffer partition coefficient, log D of the compound at pH 7.4; format: physicochemical
Outline: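 Radioiodinated tracer partitioned between n-octanol and PBS at pH 7.4; log D reported as mean ± SD.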

Spleen [12] = assay: Biodistribution in Kunming mouse spleen at 1 uCi, iv after 30 mins by gamma counting; format: ADME, organism-based; settings: in vivo, 0.5 h; outline: as §2
Blood [13] = assay: Biodistribution in Kunming mouse blood at 1 uCi, iv after 15 mins by gamma counting; format: ADME, organism-based; settings: in vivo, 0.25 h; outline: as §2
Kidney [14] = assay: Biodistribution in Kunming mouse kidney at 1 uCi, iv after 15 mins by gamma counting; format: ADME, organism-based; settings: in vivo, 0.25 h; outline: as §2
Liver [15] = assay: Biodistribution in Kunming mouse liver at 1 uCi, iv after 2 mins by gamma counting; format: ADME, organism-based; settings: in vivo; outline: as §2
Kidney [16] = assay: Biodistribution in Kunming mouse kidney at 1 uCi, iv after 2 mins by gamma counting; format: ADME, organism-based; settings: in vivo; outline: as §2
Heart [17] = assay: Biodistribution in Kunming mouse heart at 1 uCi, iv after 30 mins by gamma counting; format: ADME, organism-based; settings: in vivo, 0.5 h; outline: as §2
Muscle tissue [18] = assay: Biodistribution in Kunming mouse muscle at 1 uCi, iv after 2 mins by gamma counting; format: ADME, organism-based; settings: in vivo; outline: as §2
Liver [19] = assay: Biodistribution in Kunming mouse liver at 1 uCi, iv after 120 mins by gamma counting; format: ADME, organism-based; settings: in vivo, 2 h; outline: as §2
Heart [20] = assay: Biodistribution in Kunming mouse heart at 1 uCi, iv after 15 mins by gamma counting; format: ADME, organism-based; settings: in vivo, 0.25 h; outline: as §2
Brain [21] = assay: Biodistribution in Kunming mouse brain at 1 uCi, iv after 30 mins by gamma counting; format: ADME, organism-based; settings: in vivo, 0.5 h; outline: as §2
Brain [22] = assay: Biodistribution in Kunming mouse brain at 1 uCi, iv after 120 mins by gamma counting; format: ADME, organism-based; settings: in vivo, 2 h; outline: as §2
Muscle tissue [23] = assay: Biodistribution in Kunming mouse muscle at 1 uCi, iv after 15 mins by gamma counting; format: ADME, organism-based; settings: in vivo, 0.25 h; outline: as §2
Spleen [24] = assay: Biodistribution in Kunming mouse spleen at 1 uCi, iv after 15 mins by gamma counting; format: ADME, organism-based; settings: in vivo, 0.25 h; outline: as §2
Spleen [25] = assay: Biodistribution in Kunming mouse spleen at 1 uCi, iv after 240 mins by gamma counting; format: ADME, organism-based; settings: in vivo, 4 h; outline: as §2
Muscle tissue [26] = assay: Biodistribution in Kunming mouse muscle at 1 uCi, iv after 240 mins by gamma counting; format: ADME, organism-based; settings: in vivo, 4 h; outline: as §2
Lung [27] = assay: Biodistribution in Kunming mouse lung at 1 uCi, iv after 30 mins by gamma counting; format: ADME, organism-based; settings: in vivo, 0.5 h; outline: as §2
Kidney [28] = assay: Biodistribution in Kunming mouse kidney at 1 uCi, iv after 60 mins by gamma counting; format: ADME, organism-based; settings: in vivo, 1 h; outline: as §2
Brain [29] = assay: Biodistribution in Kunming mouse brain at 1 uCi, iv after 240 mins by gamma counting; format: ADME, organism-based; settings: in vivo, 4 h; outline: as §2
Liver [30] = assay: Biodistribution in Kunming mouse liver at 1 uCi, iv after 30 mins by gamma counting; format: ADME, organism-based; settings: in vivo, 0.5 h; outline: as §2
Kidney [31] = assay: Biodistribution in Kunming mouse kidney at 1 uCi, iv after 30 mins by gamma counting; format: ADME, organism-based; settings: in vivo, 0.5 h; outline: as §2
Kidney [32] = assay: Biodistribution in Kunming mouse kidney at 1 uCi, iv after 240 mins by gamma counting; format: ADME, organism-based; settings: in vivo, 4 h; outline: as §2
Liver [33] = assay: Biodistribution in Kunming mouse liver at 1 uCi, iv after 15 mins by gamma counting; format: ADME, organism-based; settings: in vivo, 0.25 h; outline: as §2
Blood [34] = assay: Biodistribution in Kunming mouse blood at 1 uCi, iv after 120 mins by gamma counting; format: ADME, organism-based; settings: in vivo, 2 h; outline: as §2
Blood [35] = assay: Biodistribution in Kunming mouse blood at 1 uCi, iv after 60 mins by gamma counting; format: ADME, organism-based; settings: in vivo, 1 h; outline: as §2
Blood [36] = assay: Biodistribution in Kunming mouse blood at 1 uCi, iv after 240 mins by gamma counting; format: ADME, organism-based; settings: in vivo, 4 h; outline: as §2
Brain [37] = assay: Biodistribution in Kunming mouse brain at 1 uCi, iv after 60 mins by gamma counting; format: ADME, organism-based; settings: in vivo, 1 h; outline: as §2
Stomach [38] = assay: Biodistribution in Kunming mouse stomach assessed per organ at 1 uCi, iv after 60 mins by gamma counting; format: ADME, organism-based; settings: in vivo, 1 h; outline: as §1
Liver [39] = assay: Biodistribution in Kunming mouse liver at 1 uCi, iv after 60 mins by gamma counting; format: ADME, organism-based; settings: in vivo, 1 h; outline: as §2
Heart [40] = assay: Biodistribution in Kunming mouse heart at 1 uCi, iv after 2 mins by gamma counting; format: ADME, organism-based; settings: in vivo; outline: as §2
Heart [41] = assay: Biodistribution in Kunming mouse heart at 1 uCi, iv after 240 mins by gamma counting; format: ADME, organism-based; settings: in vivo, 4 h; outline: as §2
Liver [42] = assay: Biodistribution in Kunming mouse liver at 1 uCi, iv after 240 mins by gamma counting; format: ADME, organism-based; settings: in vivo, 4 h; outline: as §2
Lung [43] = assay: Biodistribution in Kunming mouse lung at 1 uCi, iv after 240 mins by gamma counting; format: ADME, organism-based; settings: in vivo, 4 h; outline: as §2
Brain [44] = assay: Biodistribution in Kunming mouse brain at 1 uCi, iv after 2 mins by gamma counting; format: ADME, organism-based; settings: in vivo; outline: as §2
Stomach [45] = assay: Biodistribution in Kunming mouse stomach assessed per organ at 1 uCi, iv after 15 mins by gamma counting; format: ADME, organism-based; settings: in vivo, 0.25 h; outline: as §1
Muscle tissue [46] = assay: Biodistribution in Kunming mouse muscle at 1 uCi, iv after 30 mins by gamma counting; format: ADME, organism-based; settings: in vivo, 0.5 h; outline: as §2
Lung [47] = assay: Biodistribution in Kunming mouse lung at 1 uCi, iv after 15 mins by gamma counting; format: ADME, organism-based; settings: in vivo, 0.25 h; outline: as §2
Lung [48] = assay: Biodistribution in Kunming mouse lung at 1 uCi, iv after 60 mins by gamma counting; format: ADME, organism-based; settings: in vivo, 1 h; outline: as §2
Blood [49] = assay: Biodistribution in Kunming mouse blood at 1 uCi, iv after 30 mins by gamma counting; format: ADME, organism-based; settings: in vivo, 0.5 h; outline: as §2
Spleen [50] = assay: Biodistribution in Kunming mouse spleen at 1 uCi, iv after 2 mins by gamma counting; format: ADME, organism-based; settings: in vivo; outline: as §2
Blood [51] = assay: Biodistribution in Kunming mouse blood at 1 uCi, iv after 2 mins by gamma counting; format: ADME, organism-based; settings: in vivo; outline: as §2
Stomach [52] = assay: Biodistribution in Kunming mouse stomach assessed per organ at 1 uCi, iv after 2 mins by gamma counting; format: ADME, organism-based; settings: in vivo; outline: as §1
Spleen [53] = assay: Biodistribution in Kunming mouse spleen at 1 uCi, iv after 60 mins by gamma counting; format: ADME, organism-based; settings: in vivo, 1 h; outline: as §1
Brain [54] = assay: Biodistribution in Kunming mouse brain at 1 uCi, iv after 15 mins by gamma counting; format: ADME, organism-based; settings: in vivo, 0.25 h; outline: as §2
Lung [55] = assay: Biodistribution in Kunming mouse lung at 1 uCi, iv after 120 mins by gamma counting; format: ADME, organism-based; settings: in vivo, 2 h; outline: as §2
Heart [56] = assay: Biodistribution in Kunming mouse heart at 1 uCi, iv after 120 mins by gamma counting; format: ADME, organism-based; settings: in vivo, 2 h; outline: as §2

Ki [1]: 11.3 nM
Structure (SMILES): CC(C)Cc1ccc([C@@H](C)C(=O)O)cc1 [(R)-IBUPROPHEN]

Drug uptake (Stomach [2]): 4.92 %ID
Drug uptake (Muscle tissue [3]): 0.65 % ID/g
Drug uptake (Stomach [4]): 5.31 %ID
Drug uptake (Spleen [5]): 6.18 % ID/g
Drug uptake (Stomach [6]): 4.14 %ID
Drug uptake (Lung [7]): 21.76 % ID/g
Drug uptake (Muscle tissue [8]): 1.3 % ID/g
Drug uptake (Kidney [9]): 4.21 % ID/g
Drug uptake (Heart [10]): 1.53 % ID/g
logD [11]: 2.32
Drug uptake (Spleen [12]): 7.12 % ID/g
Drug uptake (Blood [13]): 5.82 % ID/g
Drug uptake (Kidney [14]): 9.31 % ID/g
Drug uptake (Liver [15]): 24.76 % ID/g
Drug uptake (Kidney [16]): 12.01 % ID/g
Drug uptake (Heart [17]): 2.45 % ID/g
Drug uptake (Muscle tissue [18]): 2.73 % ID/g
Drug uptake (Liver [19]): 9.3 % ID/g
Drug uptake (Heart [20]): 3.52 % ID/g
Drug uptake (Brain [21]): 1.6 % ID/g
Drug uptake (Brain [22]): 0.42 % ID/g
Drug uptake (Muscle tissue [23]): 2.62 % ID/g
Drug uptake (Spleen [24]): 8.04 % ID/g
Drug uptake (Spleen [25]): 4.45 % ID/g
Drug uptake (Muscle tissue [26]): 0.92 % ID/g
Drug uptake (Lung [27]): 9.05 % ID/g
Drug uptake (Kidney [28]): 5.71 % ID/g
Drug uptake (Brain [29]): 0.21 % ID/g
Drug uptake (Liver [30]): 14.05 % ID/g
Drug uptake (Kidney [31]): 8.21 % ID/g
Drug uptake (Kidney [32]): 4.05 % ID/g
Drug uptake (Liver [33]): 18.05 % ID/g
Drug uptake (Blood [34]): 3.12 % ID/g
Drug uptake (Blood [35]): 3.79 % ID/g
Drug uptake (Blood [36]): 2.78 % ID/g
Drug uptake (Brain [37]): 1.04 % ID/g
Drug uptake (Stomach [38]): 5 %ID
Drug uptake (Liver [39]): 12.3 % ID/g
Drug uptake (Heart [40]): 12.64 % ID/g
Drug uptake (Heart [41]): 1.17 % ID/g
Drug uptake (Liver [42]): 7.65 % ID/g
Drug uptake (Lung [43]): 2.95 % ID/g
Drug uptake (Brain [44]): 2.19 % ID/g
Drug uptake (Stomach [45]): 4.06 %ID
Drug uptake (Muscle tissue [46]): 1.63 % ID/g
Drug uptake (Lung [47]): 11.13 % ID/g
Drug uptake (Lung [48]): 6.39 % ID/g
Drug uptake (Blood [49]): 4.9 % ID/g
Drug uptake (Spleen [50]): 6 % ID/g
Drug uptake (Blood [51]): 13.91 % ID/g
Drug uptake (Stomach [52]): 0.71 %ID
Drug uptake (Spleen [53]): 7.16 % ID/g
Drug uptake (Brain [54]): 2.29 % ID/g
Drug uptake (Lung [55]): 4.31 % ID/g
Drug uptake (Heart [56]): 1.21 % ID/g
Structure (SMILES): COc1ccc(/C=C/C(=O)n2ccc3cc([125I])ccc32)cc1

Ki [1]: 44.4 nM
Structure (SMILES): CC(C)Cc1ccc([C@H](C)C(=O)O)cc1 [DEXIBUPROFEN]
